For data set [1], the system named is Plasma. In words: Stability in human plasma assessed as aspirin production at pH 7.4. Type of data set: ADME, cell-free. The method in brief:
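Test ester incubated in dilute (10%) buffered human plasma, pH 7.4, 37 °C. Products (parent ester, deacetylated salicylate ester, aspirin, salicylic acid) were followed over time by RP-HPLC with PDA detection; salicylate esters read at 296 nm. Disappearance fitted to pseudo-first-order kinetics, half-life = 0.693/k_obs. Aspirin yield expressed on a molar basis.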

Data set [2] is filed under the species Homo sapiens. Put plainly: Stability in human plasma assessed as hydrolysis half life.

Molecules are shown by their SMILES.

As usually defined, the half-life is the time needed for the level to fall by half in the phase considered. For `CC(=O)Oc1ccccc1C(=O)OCCO[N+](=O)[O-]`, the Activity in data set [1] was below 0.5%. Also, the half-life in data set [2] was 1.6 min.
Turning to `CC(=O)Oc1ccccc1C(=O)OC(C)CO[N+](=O)[O-]` (configuration not stated), the Activity in data set [1] is recorded as below 0.5%. Besides, the half-life in data set [2] is 1.47 min.
As for `CC(=O)Oc1ccccc1C(=O)OCC(=O)N(C)CCO[N+](=O)[O-]`, the Activity in data set [1] was below 0.5%. Further, the half-life in data set [2] is 1.17 min.
As for `CCN(CCO[N+](=O)[O-])C(=O)COC(=O)c1ccccc1OC(C)=O`, the Activity in data set [1] was below 0.5%. The half-life in data set [2] was 1.03 min.
Take `CCCN(CCO[N+](=O)[O-])C(=O)COC(=O)c1ccccc1OC(C)=O`: in data set [1], the Activity is recorded as below 0.5%. The half-life in data set [2] was 1.15 min.
Consider `CC(=O)Oc1ccccc1C(=O)OCC(=O)N(CCO[N+](=O)[O-])CC[N+](=O)[O-]`, for which the Activity in data set [1] is below 0.5%. Also, the half-life in data set [2] is 6.12 min.
`CC(=O)Oc1ccccc1C(=O)OCCN(C)CCO[N+](=O)[O-]`: the Activity in data set [1] is below 0.5%. For the same compound, in data set [2], the half-life was 0.35 min.
For the compound `CCN(CCOC(=O)c1ccccc1OC(C)=O)CCO[N+](=O)[O-]`, in data set [1], the Activity is given as below 0.5%. Moreover, in data set [2], the half-life is 1.05 min.
In the case of `CCCN(CCOC(=O)c1ccccc1OC(C)=O)CCO[N+](=O)[O-]`, in data set [1], the Activity was 9.2%. The half-life in data set [2] was 0.65 min.
For the compound `CC(=O)Oc1ccccc1C(=O)OCCN(CCO[N+](=O)[O-])CCO[N+](=O)[O-]`, the Activity in data set [1] is reported as below 0.5%. The half-life in data set [2] is 1.12 min.
As to `CC(=O)Oc1ccccc1C(=O)OCCCO[N+](=O)[O-]`, the Activity in data set [1] was below 0.5%. The half-life in data set [2] is 2.23 min.

(Values after ChEMBL document CHEMBL1139206, “Evaluation of nitrate-substituted pseudocholine esters of aspirin as potential nitro-aspirins” (Bioorg Med Chem Lett, 2007).)
